Results on 27 compounds are retold here after ChEMBL document CHEMBL1146906, “Novel potent anticonvulsant agent containing a tetrahydroisoquinoline skeleton” (2006).

In assay [1] the test system is Mus musculus. Briefly: Anticonvulsant activity against clonic phase of audiogenic seizures in ip dosed DBA/2 mouse. It is filed as functional. The conditions noted are these: DBA/2, ip. In short, it runs like this:
(§1)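 DBA/2 mice of either sex, groups of 10, given vehicle or each dose intraperitoneally, then exposed to auditory stimulation […]. Incidence of each seizure phase scored. ED50 per phase from dose-response curves fitted by Litchfield and Wilcoxon method. Groups compared by Fisher's exact probability test.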

In assay [2] the test system is Mus musculus. Description: Anticonvulsant activity against tonic phase of audiogenic seizures in ip dosed DBA/2 mouse. It is filed as functional. The note with it: DBA/2, ip. Put shortly:
as §1

The species named for assay [3] is Rattus norvegicus. Description: Inhibition of AMPA-induced membrane current in Wistar rat olfactory cortex at 0.5 uM by voltage clamp method. It is filed as functional. On the set-up: scale not given: the % may be the effect or the level left. In short, it runs like this:
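Transverse olfactory cortex slices from male Wistar rats, kept in oxygenated Krebs solution and superfused with 1 µM TTX. Neurons voltage-clamped at -70 mV. Test agent diluted from DMSO stock into Krebs (0.1-1% v/v DMSO) and pre-incubated 10 min. Peak inward currents evoked by 0.25-5 µM AMPA measured. Pooled means, N = 7.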

The target of assay [4] is Glutamate receptor ionotropic, AMPA (Rattus norvegicus) (UniProt P19491+P19492+P19493+P19490). Briefly: Displacement of [3H]AMPA from AMPA receptor at 0.5 uM. It is filed as protein-complex assay. In short, it runs like this:
(§2)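 Radioligand binding assays run at 0.5 µM test compound, using [3H]AMPA, [3H]CGP 39653 or [3H]kainic acid as ligand.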
(In general: Loss of bound radioactivity is the signal in a displacement assay; it reports binding, not function.)

In assay [5] the target is Glutamate NMDA receptor (Rattus norvegicus) (UniProt P35439+Q00959+Q00960+Q00961+Q62645+Q8VHN2+Q9R1M7). Description: Displacement of [3H]CGP-39653 from NMDA receptor at 0.5 uM. It is filed as protein-complex assay. Put shortly: as §2
The target of assay [6] is Glutamate receptor ionotropic, kainate (Rattus norvegicus) (UniProt P22756+Q01812+P42260+P42264+Q63273). Description: Displacement of [3H]kainic acid from kainate receptor at 0.5 uM. It is filed as protein-complex assay. Put shortly: as §2

As a reminder, the ED50 is the dose that gives a 50% effect, or the effect in half of the subjects. Consider `CCN(CC)CC(=O)N1CCc2cc(OC)c(OC)cc2C1c1ccc(N)cc1` (stereo not drawn), for which the figures for the ED50 in assay [1] and in assay [2] were 80.2 µmol/kg and 49 µmol/kg, respectively.
As for `COc1cc2c(cc1OC)C(c1ccc(Cl)cc1)N(C(C)=O)CC2` (stereo not drawn), the Activity in assay [3] is 7%.
For the compound `CCN(CC)CC(=O)N1CCc2cc(OC)c(OC)cc2C1c1cccc([N+](=O)[O-])c1` (stereo not drawn), the ED50 in assay [1] was determined as 38.6 µmol/kg; in assay [2], 16.7 µmol/kg.
Consider `COc1cc2c(cc1OC)C(c1ccc([N+](=O)[O-])cc1)N(C(=O)CN1CCOCC1)CC2` (stereo not drawn), for which the median effective dose (ED50) in assay [1] was > 100 µmol/kg; in assay [2] it was 56.5 µmol/kg.
For the compound `COc1cc2c(cc1OC)C(c1ccc([N+](=O)[O-])cc1)N(C(=O)CN1CCCCC1)CC2` (stereo not drawn), the 50% effective dose (ED50) in assay [1] and in assay [2] was > 100 µmol/kg each time.
As to `COc1cc2c(cc1OC)C(c1ccc(N)cc1)N(C(=O)CN1CCCCC1)CC2` (stereo not drawn), the ED50 in assay [1] came to 84.9 µmol/kg; in assay [2], 45.3 µmol/kg.
On the same counts, the results for `COc1cc2c(cc1OC)C(c1ccc(F)cc1)N(C(=O)CN1CCCCC1)CC2` (stereo not drawn) are 82.8 µmol/kg and 63 µmol/kg.
In turn, `COc1cc2c(cc1OC)C(c1ccc(N)cc1)=NNC(=O)C2` showed an ED50 in assay [1] of 15 µmol/kg.
In the case of `COc1cc2c(cc1OC)C(c1cccc(N)c1)N(C(=O)CN1CCOCC1)CC2` (stereo not drawn), the ED50 in assay [1] was 63.4 µmol/kg; in assay [2], 34.3 µmol/kg.
As for `COc1cc2c(cc1OC)C(c1ccc(Cl)cc1)N(C(=O)CN1CCOCC1)CC2` (stereo not drawn), the ED50 in assay [1] is > 100 µmol/kg; in assay [2] it was 82.8 µmol/kg.
The compound `CC(=O)N1N=C(c2ccc(N)cc2)c2cc3c(cc2C[C@H]1C)OCO3` [TALAMPANEL] showed a 50% effective dose (ED50) in assay [2] of 9.7 µmol/kg.
With `CCN(CC)CC(=O)N1CCc2cc(OC)c(OC)cc2C1c1ccc(Cl)cc1` (stereo not drawn), the ED50 in assay [1] was found to be 24.7 µmol/kg; in assay [2] it was 11.8 µmol/kg.
On the same counts, the results for `COc1cc2c(cc1OC)C(c1ccccc1)N(C(=O)CN1CCCCC1)CC2` (stereo not drawn) are > 100 µmol/kg and > 100 µmol/kg.
As to `CCN(CC)CC(=O)N1CCc2cc(OC)c(OC)cc2C1c1cccc(N)c1` (stereo not drawn), the figures for the ED50 in assay [1] and in assay [2] were 111 µmol/kg and 50.5 µmol/kg, respectively.
Turning to `COc1cc2c(cc1OC)C(c1ccccc1)N(C(=O)CN1CCOCC1)CC2` (stereo not drawn), the ED50 in assay [1] and in assay [2] was > 100 µmol/kg in each case.
As for `COc1cc2c(cc1OC)C(c1cccc(N)c1)N(C(=O)CN1CCCCC1)CC2` (stereo not drawn), the 50% effective dose (ED50) in assay [1] is 70.2 µmol/kg; in assay [2], 47.3 µmol/kg.
Consider `COc1cc2c(cc1OC)C(c1cccc([N+](=O)[O-])c1)N(C(=O)CN1CCOCC1)CC2` (stereo not drawn), for which the ED50 in assay [1] and in assay [2] was > 100 µmol/kg in each case.
Regarding `COc1cc2c(cc1OC)C(c1ccc(N)cc1)N(C(=O)CN1CCOCC1)CC2` (stereo not drawn), the ED50 in assay [1] turned out to be 87.5 µmol/kg; in assay [2], 63.4 µmol/kg.
Turning to `COc1cc2c(cc1OC)C(c1cccc([N+](=O)[O-])c1)N(C(=O)CN1CCCCC1)CC2` (stereo not drawn), the results for the ED50 in assay [1] and in assay [2] were > 100 µmol/kg and 82.8 µmol/kg, respectively.
In the same order, the values of `COc1cc2c(cc1OC)C(c1ccc(Br)cc1)N(C(=O)CN1CCOCC1)CC2` (stereo not drawn) are > 100 µmol/kg and 83.8 µmol/kg.
On the same counts, the results for `CCN(CC)CC(=O)N1CCc2cc(OC)c(OC)cc2C1c1ccc(F)cc1` (stereo not drawn) are 44.5 µmol/kg and 33 µmol/kg.
On the same counts, the results for `COc1cc2c(cc1OC)C(c1ccc(Cl)cc1)N(C(=O)CN1CCCCC1)CC2` (stereo not drawn) are 39.8 µmol/kg and 17 µmol/kg.
As to `CCN(CC)CC(=O)N1CCc2cc(OC)c(OC)cc2C1c1ccc(Br)cc1` (stereo not drawn), the ED50 in assay [1] stood at 50.5 µmol/kg; in assay [2], 24.7 µmol/kg.
On the same counts, the results for `CCN(CC)CC(=O)N1CCc2cc(OC)c(OC)cc2C1c1ccc([N+](=O)[O-])cc1` (stereo not drawn) are > 100 µmol/kg and > 100 µmol/kg.
On to `COc1cc2c(cc1OC)C(c1ccc(Br)cc1)N(C(=O)CN1CCCCC1)CC2` (stereo not drawn), for which the Activity is < 6% in assay [4], < 6% in assay [5], < 6% in assay [6] and 6% in assay [3].
`COc1cc2c(cc1OC)C(c1ccc(F)cc1)N(C(=O)CN1CCOCC1)CC2` (stereo not drawn): the figures for the median effective dose (ED50) in assay [1] and in assay [2] were 71.7 µmol/kg and 46.9 µmol/kg, respectively.
In the same order, the values of `CCN(CC)CC(=O)N1CCc2cc(OC)c(OC)cc2C1c1ccccc1` (stereo not drawn) are 49.1 µmol/kg and 34.8 µmol/kg.
